High-throughput results: PubChem, Sanford-Burnham Center for Chemical Genomics
Shown are actives, neighbours in structure and some others; about 0.77% of the full set was active somewhere.
mIAP inh: inhibitors of mouse IAP, primary screen, biochemical, luminescence, uHTS. purified mouse IAP, CDP-Star luminescence, 30 min. inhibition, % at 10 µM. 0.2% of 330,000 active. intestinal alkaline phosphatase [Mus musculus];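 active = inhibition of at least 40% at 10 µM in the primary screen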;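 also: plate controls were DMSO with enzyme for no effect and no enzyme wells for full effect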
bIAP act: bovine intestinal alkaline phosphatase activators, primary screen, biochemical, bovine IAP, CDP-star luminescence; alkaline phosphatase, intestinal [Bos taurus]; purified bovine IAP, 30 min; active compounds read high; fold of DMSO-control signal, blank-subtracted; activation factor at 20 µM; 0.17% of 200,000 active;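 active = activation factor of 2 or more at 20 µM, a signal rise over negative controls twice the positive control's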
hIAP block: human IAP inhibitors, primary screen, biochemical, luminescence, uHTS | purified IAP, CDP-Star luminescence, 30 min | inhibition, % at 10 µM | 0.12% of 330,000 active;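 active = inhibition reaching a set limit with compound at 10 µM in the primary screen, cut at about 35% in these data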;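 also: plate controls were DMSO wells with enzyme for no effect and no-enzyme buffer wells for full effect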
Target sequence (P09923 whole entry, looked up): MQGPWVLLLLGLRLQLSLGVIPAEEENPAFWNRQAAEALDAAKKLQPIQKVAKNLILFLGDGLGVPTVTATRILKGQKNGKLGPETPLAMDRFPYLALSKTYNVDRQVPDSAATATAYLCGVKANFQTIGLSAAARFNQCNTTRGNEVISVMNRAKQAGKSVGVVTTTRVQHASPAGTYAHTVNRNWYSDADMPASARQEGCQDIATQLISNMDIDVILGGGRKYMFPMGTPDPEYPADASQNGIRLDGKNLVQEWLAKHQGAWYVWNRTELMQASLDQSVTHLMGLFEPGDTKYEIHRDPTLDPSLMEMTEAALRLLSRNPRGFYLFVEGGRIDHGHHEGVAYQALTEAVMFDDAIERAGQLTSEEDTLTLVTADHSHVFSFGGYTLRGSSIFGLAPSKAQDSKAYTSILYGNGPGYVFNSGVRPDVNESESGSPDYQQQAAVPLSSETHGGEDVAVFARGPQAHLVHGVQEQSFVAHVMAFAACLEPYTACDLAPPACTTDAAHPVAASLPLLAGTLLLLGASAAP
mIAP act: activators of mouse IAP, primary screen, biochemical, luminescence, uHTS; activation factor at 10 µM; muIAP, CDP-Star luminescence, 30 min; active compounds read high; 1 = vehicle-only enzyme signal, 0 = enzyme-free wells; AID 2805, 2010; 0.24% of 330,000 active;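 active = activation factor of at least 2 at 20 µM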
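System: mouse IAP enzyme. Reagent: CDP-Star chemiluminescent phosphatase substrate. Benchmarks: DMSO wells, no-enzyme wells. Times: 30 min enzyme-substrate-compound incubation at room temperature. Detection: luminescence from enzymatic CDP-Star hydrolysis. Doses: test compounds delivered from DMSO solution.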
bIAP inh: bovine intestinal alkaline phosphatase inhibitors, primary screen, selectivity assay for TNAP inhibitor project, biochemical, bovine IAP, CDP-star luminescence. alkaline phosphatase, intestinal [Bos taurus]. purified bovine IAP, 30 min. inhibition, % at 20 µM. 190,000 tested, under 10 active. AID 1019, 2008;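 active = over 50% inhibition of intestinal alkaline phosphatase at 20 µM in the single-dose screen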
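Assay system – bovine IAP enzyme · Quantity – bovine IAP at 1/65,000,000 final dilution · Detection – CDP-star luminescence signal · Times – 30 min reaction at room temperature · Also added – CDP-star substrate at 30 µM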
hIAP act: human IAP activators, primary screen, biochemical, luminescence, uHTS; Intestinal-type alkaline phosphatase (Homo sapiens), P09923; activation factor at 10 µM; 0.16% of 330,000 active; purified human IAP, CDP-Star luminescence, 30 min; active compounds read high; 1 = vehicle-only enzyme, 0 = enzyme-free background;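 active = activation factor of the enzyme at least 2-fold when tested at 20 µM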
mIAP inh conf: inhibitors of mouse IAP, confirmation, biochemical, luminescence, single concentration | shares compounds with mIAP inh | purified mouse IAP, CDP-Star luminescence, 30 min | inhibition, % at 10 µM | 4.7% of 11,000 active;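 active = inhibition of at least 40% at 10 µM in either of the two replicates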;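 also: plate controls were DMSO wells with enzyme for no effect and buffer wells lacking enzyme for full effect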
Numbers without * were called inactive.

Cc1cccc(NC(=O)NC2CCCCCCC2)c1 was read as mIAP inh -118, hIAP block -35, mIAP act 2.2*, hIAP act 1.3 and mIAP inh conf -145.
OCC1(Cc2ccccc2F)CCCN(Cc2c(F)ccc(F)c2F)C1 (configuration not stated) was read as mIAP inh 1, hIAP block -26, mIAP act 0.99 and hIAP act 1.3.
Screening COc1ccccc1OC(=O)c1cc2ccccc2oc1=O returned mIAP inh 9, hIAP block 6, mIAP act 0.91 and hIAP act 0.94.
Screening N#Cc1c(SCC(=O)Nc2nc3ccc(Br)cc3s2)sc2c(O)cc(=O)[nH]c12 returned mIAP inh 41*, hIAP block -2, mIAP act 0.59, hIAP act 1 and mIAP inh conf 72*.
COc1ccc(N=C2NC(=O)/C(=C\c3ccco3)S2)cc1 was read as mIAP inh 40*, bIAP act 1.1, hIAP block 1, mIAP act 0.6, bIAP inh -7, hIAP act 0.99 and mIAP inh conf 59*.
Cc1ccc(CNC(=O)c2cc(-c3ccccc3)nn2Cc2cc(C)no2)cc1 was read as mIAP inh -122, hIAP block 0, mIAP act 2.2*, hIAP act 1 and mIAP inh conf -126.
CCc1cc(Cn2nc(-c3ccccc3)cc2C(=O)O)on1 was read as mIAP inh -6, hIAP block 12, mIAP act 1.1 and hIAP act 0.88.
Screening Cc1ccc(NC(=S)NC(=O)/C=C/c2ccco2)c(O)c1 returned mIAP inh 47*, bIAP act 1, hIAP block -1, mIAP act 0.53, bIAP inh -3, hIAP act 1 and mIAP inh conf 54*.
For CCOc1ccccc1N1CCN(S(=O)(=O)c2ccc3c4c(cccc24)C(=O)N3)CC1 the results were mIAP inh 59*, bIAP act 0.9, hIAP block -10, mIAP act 0.41, bIAP inh 6, hIAP act 1.1 and mIAP inh conf 56*.
For COc1cc(NC(=O)C(=O)NNC(=O)C2CCCCC2)c(OC)cc1Cl the results were mIAP inh 4, bIAP act 0.9, hIAP block -18, mIAP act 0.96, bIAP inh 8 and hIAP act 1.2.
`CCc1ccc(NC(=O)NCC2CCN(Cc3cccc(Cl)c3)CC2)cc1` gave mIAP inh -209, hIAP block -54, mIAP act 3.1*, hIAP act 1.5 and mIAP inh conf -120.
Screening Cc1ccc(N2C(=O)/C(=C/c3ccco3)SC2=S)cc1 returned mIAP inh 49*, bIAP act 0.9, hIAP block 5, mIAP act 0.51, bIAP inh 13, hIAP act 0.95 and mIAP inh conf 60*.
`Cc1ccc(C(=O)Nc2nnc(CC(=O)N/N=C/c3ccc(O)c(O)c3)s2)cc1` gave mIAP inh 58*, hIAP block 16, mIAP act 0.42, hIAP act 0.84 and mIAP inh conf 79*.
COc1cccc(-c2csc(NC(=O)Nc3ccccc3)n2)c1 was read as mIAP inh -221, hIAP block 12, mIAP act 3.2*, hIAP act 0.88 and mIAP inh conf -111.
Screening Cc1ccc(C)c(CN2CCC(CNC(=O)Nc3cccc(Cl)c3C)CC2)c1 returned mIAP inh -445, hIAP block -66, mIAP act 5.4*, hIAP act 1.7 and mIAP inh conf -147.
`NC(=O)c1ccccc1NC(=O)CN1CCN(Cc2ccc(Cl)cc2Cl)CC1` gave mIAP inh 6, hIAP block -10, mIAP act 0.94 and hIAP act 1.1.
`C[C@H](CO)N1C[C@H](C)[C@@H](CN(C)C(=O)Nc2ccccc2)Oc2ccc(NC(=O)Nc3ccc(C(F)(F)F)cc3)cc2C1=O` gave mIAP inh -90, hIAP block 10, mIAP act 1.9 and hIAP act 0.9.
O=C1/C(=C\c2ccco2)SC(=S)N1c1ccccc1 was read as mIAP inh 64*, bIAP act 1, hIAP block -5, mIAP act 0.36, bIAP inh -1, hIAP act 1.1 and mIAP inh conf 57*.
Screening O=C1C(Nc2ccccc2)=C(N2CCCCC2)C(=O)c2ccccc21 returned mIAP inh 0, bIAP act 0.8, hIAP block 4, mIAP act 1, bIAP inh 16 and hIAP act 0.96.
Screening O=C(NNC(=O)c1cc2cc(Br)ccc2oc1=O)c1ccc(O)cc1O returned mIAP inh 77*, bIAP act 0.7, hIAP block -5, mIAP act 0.23, bIAP inh 31, hIAP act 1.1 and mIAP inh conf 82*.
`COc1cc(NS(=O)(=O)c2cc(C(=O)NCCc3ccccn3)ccc2OC)cc(OC)c1` gave mIAP inh -8, hIAP block -8, mIAP act 1.1 and hIAP act 1.1.
COc1ccc(/C=N/NC(=O)CNC(=O)c2ccncc2)cc1 was read as mIAP inh -3, hIAP block 12, mIAP act 1 and hIAP act 0.88.
CCC(Cc1ccccc1)NS(=O)(=O)c1ccc2c(c1)NC(=O)C(C)S2 (configuration not stated) was read as mIAP inh -6, hIAP block -12, mIAP act 1.1 and hIAP act 1.1.
Screening C=C(C)c1cccc(C(C)(C)NC(=O)NC(c2ccccc2)c2ccc(OC)cc2)c1 (configuration not stated) returned mIAP inh inactive, bIAP act 0.9, hIAP block -82, mIAP act 12*, bIAP inh 5, hIAP act 1.8 and mIAP inh conf -359.
`CCOC(=O)c1ccc(N2CCN(c3ccccc3F)CC2)c(NC(=O)Nc2cccc(OC)c2)c1` gave mIAP inh inactive, bIAP act 1.2, hIAP block -72, mIAP act 8.6*, bIAP inh -20, hIAP act 1.7 and mIAP inh conf -362.
O=C(O)C1Nc2c(O)cccc2C2C=CCC12 (configuration not stated) was read as mIAP inh 74*, bIAP act 0.8, hIAP block -69, mIAP act 0.26, bIAP inh 24, hIAP act 1.7 and mIAP inh conf 86*.
